# Measured values reported in ChEMBL document CHEMBL1221219, “Selective blockade of 2-arachidonoylglycerol hydrolysis produces cannabinoid behavioral effects” (Nat Chem Biol, 2009).
# Activity calls are given as the source filed them. No cut-off for these calls is given here.
# Legend:
# Mus musculus [1] = assay: Inhibition of FAS in C57B1/6J mouse brain membrane at 16 mg/kg, ip after 4 hrs by competitive activity-based protein profiling-MudPIT method; type: functional, organism-based; set-up: dose 16 mg/kg
# Summary of the method: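 After i.p. dosing in 4:1 PEG300:Tween80, male C57Bl/6J mice were killed at 4 h. Brain membrane proteomes from treated and vehicle mice were labelled with FP-biotin. Labelled proteins were enriched on avidin, digested on-bead with trypsin and analysed by multidimensional LC-MS. Proteins were identified by SEQUEST, and dosed samples were compared with vehicle.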
# Mus musculus [2] = assay: Inhibition of JZL184 induced immobility in C57B1/6J mouse at 16 mg/kg, ip; type: functional, organism-based; set-up: dose 16 mg/kg
# Mus musculus [3] = assay: Change in anandamide level in C57B1/6J mouse brain at 16 mg/kg, ip by LC-MS; type: functional, organism-based; set-up: dose 16 mg/kg
# Summary of the method: (§1)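 Mice received 16 mg kg^-1 i.p. in 4:1 PEG300:Tween80 and were killed at 0.5, 1, 2, 4, 8 and 24 h. Brain lipids, including N-acylethanolamines, MAGs, free fatty acids and arachidonic acid, were measured by LC-MS.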
# Mus musculus [4] = assay: Inhibition of AChE in C57B1/6J mouse brain membrane at 16 mg/kg, ip after 4 hrs by competitive activity-based protein profiling-MudPIT method; type: functional, organism-based; set-up: dose 16 mg/kg
# Summary of the method: (§2)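 Mice were dosed 16 mg kg^-1 i.p. or vehicle and killed at 4 h. Brain membrane proteomes were labelled with FP-biotin, avidin-enriched, trypsin-digested on bead, analysed by multidimensional LC-MS and identified by SEQUEST.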
# [5] = molecular target: T1, Monoglyceride lipase (Mus musculus) (UniProt O35678); conditions: C57B1/6J, Brain, Membrane, 50 nM
# T1 sequence (whole entry): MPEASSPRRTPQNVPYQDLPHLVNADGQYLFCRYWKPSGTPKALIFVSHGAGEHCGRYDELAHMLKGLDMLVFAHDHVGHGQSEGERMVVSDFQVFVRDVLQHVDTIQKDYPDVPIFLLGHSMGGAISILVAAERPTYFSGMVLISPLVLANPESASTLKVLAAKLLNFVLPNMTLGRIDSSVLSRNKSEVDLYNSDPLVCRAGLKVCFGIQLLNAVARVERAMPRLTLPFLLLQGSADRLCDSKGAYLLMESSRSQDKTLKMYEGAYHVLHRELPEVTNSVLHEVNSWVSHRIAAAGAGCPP
# Mus musculus [6] = assay: Antinociceptive activity against formalin-induced pain in C57B1/6J mouse assessed as paw lifting or licking during late phase (20-40 mins) at 40 m/kg, po administered 2 hrs before formalin challenge; type: functional, organism-based
# Mus musculus [7] = assay: Inhibition of 2210412D01 gene in C57B1/6J mouse brain membrane at 16 mg/kg, ip after 4 hrs by competitive activity-based protein profiling-MudPIT method; type: functional, organism-based; set-up: dose 16 mg/kg; summary of the method: as §2
# Mus musculus [8] = assay: Change in monoacylglycerol level in C57B1/6J mouse brain at 16 mg/kg, ip by LC-MS; type: functional, organism-based; set-up: dose 16 mg/kg; summary of the method: as §1
# Mus musculus [9] = assay: Inhibition of ABHD3 in C57B1/6J mouse brain membrane at 16 mg/kg, ip after 4 hrs by competitive activity-based protein profiling-MudPIT method; type: functional, organism-based; set-up: dose 16 mg/kg; summary of the method: as §2
# Mus musculus [10] = assay: Induction of hypomotility in CB1 receptor deficient C57B1/6J mouse at 16 mg/kg, ip; type: functional, organism-based; set-up: dose 16 mg/kg
# Summary of the method: (§3)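 Male C57Bl/6J mice, 6-8 weeks, 20-26 g, given 16 mg kg^-1 i.p. in 4:1 v/v PEG300:Tween80 at 4 μl g^-1; vehicle controls received PEG300:Tween80 alone. Cannabinoid effects were scored in the tetrad test.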
# Mus musculus [11] = assay: Inhibition of MAGL in C57B1/6J mouse brain membrane assessed as inhibition of 2-AG hydrolysis activity at 16 mg/kg, ip upto 24 hrs by competitive activity-based protein profiling method relative to control; type: functional; conditions: route intraperitoneal
# Summary of the method: (§4)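 Male C57Bl/6J mice dosed i.p. in 4:1 v/v PEG300:Tween80, with vehicle controls; killed at set times (0.5-24 h, or 4 h). Brain membrane 2-AG hydrolysis measured by LC-MS substrate assay, and brain 2-AG measured by lipid LC-MS, relative to vehicle.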
# Mus musculus [12] = assay: Inhibition of MAGL in C57B1/6J mouse brain membrane assessed as increase in 2-AG level at 16 mg/kg, ip upto 24 hrs by competitive activity-based protein profiling method relative to control; type: functional; conditions: route intraperitoneal; summary of the method: as §4
# Mus musculus [13] = assay: Antinociceptive activity against formalin-induced pain in C57B1/6J mouse assessed as paw lifting or licking during late phase (20-40 mins) at 40 m/kg, po administered 2 hrs before formalin challenge pretreated with rimonabant; type: functional, organism-based
# [14] = molecular target: T2, Diacylglycerol lipase-alpha (Homo sapiens) (UniProt Q9Y4D2); assay: Inhibition of recombinant DAGLalpha expressed in HEK293 cells assessed as hydrolysis of 1-stearoyl-2-arachidonoyl-glycerol to 2-AG at 25 uM after 30 mins by LC-MS method; type: cell-based
# T2 sequence (whole entry): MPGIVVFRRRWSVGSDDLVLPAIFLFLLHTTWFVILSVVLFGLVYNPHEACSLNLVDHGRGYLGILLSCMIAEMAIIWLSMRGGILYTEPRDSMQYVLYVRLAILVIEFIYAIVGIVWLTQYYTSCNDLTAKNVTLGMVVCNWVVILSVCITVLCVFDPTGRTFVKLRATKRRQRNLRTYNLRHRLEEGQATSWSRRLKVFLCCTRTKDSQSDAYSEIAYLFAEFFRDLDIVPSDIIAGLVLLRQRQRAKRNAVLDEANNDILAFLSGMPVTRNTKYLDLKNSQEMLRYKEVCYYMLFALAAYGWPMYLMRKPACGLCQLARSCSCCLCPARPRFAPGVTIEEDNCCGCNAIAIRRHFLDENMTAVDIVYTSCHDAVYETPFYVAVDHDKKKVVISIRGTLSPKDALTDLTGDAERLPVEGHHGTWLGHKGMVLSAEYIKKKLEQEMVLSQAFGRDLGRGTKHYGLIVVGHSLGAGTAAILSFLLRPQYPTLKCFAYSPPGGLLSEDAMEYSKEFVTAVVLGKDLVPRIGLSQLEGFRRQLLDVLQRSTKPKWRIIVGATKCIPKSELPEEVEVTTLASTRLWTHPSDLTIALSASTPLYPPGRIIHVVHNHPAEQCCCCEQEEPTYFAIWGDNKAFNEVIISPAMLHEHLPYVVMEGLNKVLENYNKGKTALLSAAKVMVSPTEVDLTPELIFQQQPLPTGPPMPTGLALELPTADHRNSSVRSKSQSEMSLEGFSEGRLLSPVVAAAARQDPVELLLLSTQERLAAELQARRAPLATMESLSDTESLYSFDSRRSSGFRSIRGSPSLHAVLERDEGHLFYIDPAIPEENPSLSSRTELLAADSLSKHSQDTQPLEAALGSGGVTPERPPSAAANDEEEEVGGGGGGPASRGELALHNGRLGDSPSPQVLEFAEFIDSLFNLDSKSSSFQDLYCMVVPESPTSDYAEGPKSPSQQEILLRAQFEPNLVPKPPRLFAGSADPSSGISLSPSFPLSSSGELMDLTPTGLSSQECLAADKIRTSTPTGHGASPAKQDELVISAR
# Mus musculus [15] = assay: Analgesic activity against CB1 receptor deficient C57B1/6J mouse at 16 mg/kg, ip; type: functional, organism-based; set-up: dose 16 mg/kg; summary of the method: as §3
compound,measurement,setting,value
O=C(Oc1ccc([N+](=O)[O-])cc1)N1CCC(C(O)(c2ccc3c(c2)OCO3)c2ccc3c(c2)OCO3)CC1,inhibition,Mus musculus [1],inactive
same,inhibition,Mus musculus [2],Active
same,Activity,Mus musculus [3],inactive
same,inhibition,Mus musculus [4],inactive
same,inhibition,[5],Active
same,Activity,Mus musculus [6],Active
same,inhibition,Mus musculus [7],inactive
same,Activity,Mus musculus [8],inactive
same,inhibition,Mus musculus [9],inactive
same,Activity,Mus musculus [10],inactive
same,inhibition in vivo at 16 mg/kg,Mus musculus [11],> 80%
same,inhibition in vivo at 16 mg/kg,Mus musculus [12],> 80%
same,Activity,Mus musculus [13],inactive
same,inhibition,[14],inactive
same,Activity,Mus musculus [15],inactive
